Converted amounts (≈) assume the structure as drawn. The source made the active and inactive calls. The calls are words filed in the database; no cut-off is given here. Peptide text beside a SMILES is read from it.
How the values were obtained:
[1] = Cytotoxicity against human HCT116 cells after 72 hrs by CCK8 assay; assay type: functional, cell-based; conditions: HCT-116, 72 h
[2] = Solubility in 80% EtOH/20% water; assay type: physicochemical
[3] = Cytotoxicity against human MIAPaCa2 cells after 72 hrs by CCK8 assay; assay type: functional, cell-based; conditions: MIA PaCa-2, 72 h
[4] = Induction of heat shock response in human MIAPaCa2 cells assessed as HSP70 protein expression at IC50 level by western blotting method relative to untreated control; assay type: cell-based; conditions: mia paca-2
[5] = target: Heat shock protein HSP 90-beta (Oryctolagus cuniculus) (UniProt P30947); conditions: 100 nM
HCT-116 [6] = experiment: Induction of apoptosis in human HCT116 cells at 1000 nM after 24 hrs by annexin V and 7-AAD staining based flow cytometry; assay type: functional
[7] = Induction of heat shock response in human HCT116 cells assessed as HSP90 protein expression at IC50 level by western blotting method relative to untreated control; assay type: cell-based; conditions: hct-116
HCT-116 [8] = experiment: Induction of apoptosis in human HCT116 cells assessed as caspase 3/7 activation at 1000 nM after 24 hrs by luminometry; assay type: functional
[9] = Induction of heat shock response in human MIAPaCa2 cells assessed as HSP90 protein expression at IC50 level by western blotting method relative to untreated control; assay type: cell-based; conditions: mia paca-2
Outline: (§1)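 MiaPaCa-2 cells, run alongside HCT-116, treated with compound at the line's level and also at 10-fold above it. Western blotting measured HSF1, hsp90, hsp70, hsp40 and hsp27 protein levels, quantified as fold change versus untreated control.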

[10] = Induction of heat shock response in human HCT116 cells assessed as HSF1 protein expression at IC50 level by western blotting method relative to untreated control; assay type: cell-based; conditions: hct-116
[11] = Induction of heat shock response in human MIAPaCa2 cells assessed as HSP27 protein expression at IC50 level by western blotting method relative to untreated control; assay type: cell-based; conditions: mia paca-2; outline: as §1
[12] = Induction of heat shock response in human HCT116 cells assessed as HSP70 protein expression at IC50 level by western blotting method relative to untreated control; assay type: cell-based; conditions: hct-116
[13] = Induction of heat shock response in human MIAPaCa2 cells assessed as HSF1 protein expression at IC50 level by western blotting method relative to untreated control; assay type: cell-based; conditions: mia paca-2
MIA PaCa-2 [14] = experiment: Induction of apoptosis in human MIAPaCa2 cells assessed as caspase 3/7 activation at 1000 nM after 24 hrs by luminometry; assay type: functional
[15] = Induction of heat shock response in human MIAPaCa2 cells assessed as HSP40 protein expression at IC50 level by western blotting method relative to untreated control; assay type: cell-based; conditions: mia paca-2
[16] = Induction of heat shock response in human HCT116 cells assessed as HSP40 protein expression at IC50 level by western blotting method relative to untreated control; assay type: cell-based; conditions: hct-116
[17] = Induction of heat shock response in human HCT116 cells assessed as HSP27 protein expression at IC50 level by western blotting method relative to untreated control; assay type: cell-based; conditions: hct-116
[18] = Reduction in HSF1 protein expression in human MIAPaCa2 cells at 50 uM by western blotting method relative to untreated control; assay type: functional, cell-based; conditions: MIA PaCa-2
MIA PaCa-2 [19] = experiment: Induction of apoptosis in human MIAPaCa2 cells assessed as caspase 3/7 activation at 50 uM after 24 hrs by luminometry; assay type: functional
[20] = Reduction in HSP70 protein expression in human HCT116 cells at 50 uM by western blotting method relative to untreated control; assay type: functional, cell-based; conditions: HCT-116
[21] = target: Heat shock protein HSP 90-beta (Oryctolagus cuniculus) (UniProt P30947); experiment: Inhibition of HSP90 in rabbit reticulocyte lysates at 5 uM […] by firefly luciferase protein re-folding assay; conditions: in the assay text read “2 hrs” for “5 hrs”
Outline: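 Denatured firefly luciferase incubated for 2 h in rabbit reticulocyte lysate pretreated with compound. Refolding read as luciferase activity relative to control. Mean ± SEM, n = 3.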

[22] = Reduction in HSP90 protein expression in human HCT116 cells at IC50 level by western blotting method; assay type: functional, cell-based; conditions: HCT-116
[23] = Reduction in HSP70 protein expression in human MIAPaCa2 cells at IC50 level by western blotting method; assay type: functional, cell-based; conditions: MIA PaCa-2
[24] = Reduction in HSP40 protein expression in human MIAPaCa2 cells at 50 uM by western blotting method relative to untreated control; assay type: functional, cell-based; conditions: MIA PaCa-2
[25] = Reduction in HSF1 protein expression in human HCT116 cells at 50 uM by western blotting method relative to untreated control; assay type: functional, cell-based; conditions: HCT-116
[26] = Reduction in HSP70 protein expression in human MIAPaCa2 cells at 50 uM by western blotting method relative to untreated control; assay type: functional, cell-based; conditions: MIA PaCa-2
HCT-116 [27] = experiment: Induction of apoptosis in human HCT116 cells at 50 uM after 24 hrs by annexin V and 7-AAD staining based flow cytometry; assay type: functional
[28] = Reduction in HSP27 protein expression in human MIAPaCa2 cells at 50 uM by western blotting method relative to untreated control; assay type: functional, cell-based; conditions: MIA PaCa-2
MIA PaCa-2 [29] = experiment: Induction of cell cycle arrest in human MIAPaCa2 cells assessed as accumulation at G0/G1 phase at 5 uM after 24 hrs by propidium iodide staining based cytometry; assay type: functional
HCT-116 [30] = experiment: Induction of cell cycle arrest in human HCT116 cells assessed as accumulation at G0/G1 phase at 5 uM after 24 hrs by propidium iodide staining based cytometry; assay type: functional
[31] = Reduction in HSP40 protein expression in human MIAPaCa2 cells at IC50 level by western blotting method; assay type: functional, cell-based; conditions: MIA PaCa-2
[32] = Reduction in HSP40 protein expression in human HCT116 cells at IC50 level by western blotting method; assay type: functional, cell-based; conditions: HCT-116
[33] = Reduction in HSP90 protein expression in human HCT116 cells at 50 uM by western blotting method relative to untreated control; assay type: functional, cell-based; conditions: HCT-116
HCT-116 [34] = experiment: Induction of apoptosis in human HCT116 cells assessed as caspase 3/7 activation at 50 uM after 24 hrs by luminometry; assay type: functional
[35] = Reduction in HSP90 protein expression in human MIAPaCa2 cells at 50 uM by western blotting method relative to untreated control; assay type: functional, cell-based; conditions: MIA PaCa-2
[36] = Reduction in HSP27 protein expression in human MIAPaCa2 cells at IC50 level by western blotting method; assay type: functional, cell-based; conditions: MIA PaCa-2
[37] = Reduction in HSP27 protein expression in human HCT116 cells at IC50 level by western blotting method; assay type: functional, cell-based; conditions: HCT-116
[38] = Reduction in HSF1 protein expression in human HCT116 cells at IC50 level by western blotting method; assay type: functional, cell-based; conditions: HCT-116
[39] = Reduction in HSF1 protein expression in human MIAPaCa2 cells at IC50 level by western blotting method; assay type: functional, cell-based; conditions: MIA PaCa-2
[40] = Reduction in HSP27 protein expression in human HCT116 cells at 50 uM by western blotting method relative to untreated control; assay type: functional, cell-based; conditions: HCT-116
[41] = Reduction in HSP70 protein expression in human HCT116 cells at IC50 level by western blotting method; assay type: functional, cell-based; conditions: HCT-116
[42] = Reduction in HSP40 protein expression in human HCT116 cells at 50 uM by western blotting method relative to untreated control; assay type: functional, cell-based; conditions: HCT-116
[43] = Reduction in HSP90 protein expression in human MIAPaCa2 cells at IC50 level by western blotting method; assay type: functional, cell-based; conditions: MIA PaCa-2
[44] = 80% EtOH/20% water, read-out: solubility

Chain of Heat shock protein HSP 90-beta (Oryctolagus cuniculus) (P30947 whole entry): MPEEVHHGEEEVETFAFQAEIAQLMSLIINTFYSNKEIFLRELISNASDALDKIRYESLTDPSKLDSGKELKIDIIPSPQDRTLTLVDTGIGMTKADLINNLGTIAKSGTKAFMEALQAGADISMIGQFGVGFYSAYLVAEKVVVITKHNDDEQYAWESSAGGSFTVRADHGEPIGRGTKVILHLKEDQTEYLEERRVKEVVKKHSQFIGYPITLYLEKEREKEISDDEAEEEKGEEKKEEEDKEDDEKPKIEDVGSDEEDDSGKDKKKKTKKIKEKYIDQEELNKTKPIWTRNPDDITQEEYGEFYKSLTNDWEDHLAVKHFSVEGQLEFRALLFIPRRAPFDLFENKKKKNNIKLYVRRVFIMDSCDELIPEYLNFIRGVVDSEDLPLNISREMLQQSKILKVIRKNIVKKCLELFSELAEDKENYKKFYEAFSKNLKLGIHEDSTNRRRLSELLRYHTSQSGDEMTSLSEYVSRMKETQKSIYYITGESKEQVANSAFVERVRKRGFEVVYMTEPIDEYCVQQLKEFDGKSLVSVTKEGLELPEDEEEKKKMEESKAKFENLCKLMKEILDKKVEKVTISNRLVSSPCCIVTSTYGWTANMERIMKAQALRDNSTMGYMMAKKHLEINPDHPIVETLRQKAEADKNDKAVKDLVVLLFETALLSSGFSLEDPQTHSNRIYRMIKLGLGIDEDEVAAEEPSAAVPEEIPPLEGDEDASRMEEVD

Structure (SMILES): CC(C)C[C@@H]1NC(=O)[C@H](C(C)C)N(C)C(=O)[C@@H](CC(C)C)NC(=O)[C@@H](Cc2ccccc2)NC(=O)[C@@H](C(c2ccccc2)c2ccccc2)NC1=O
- IC50 [1]: 7.6 µM
- solubility [2, 44]: 2100 µg/mL (≈ 2960 µM)
- IC50 [3]: 12.8 µM

Structure (SMILES): CC(C)C[C@@H]1NC(=O)[C@H](C(C)C)N(C)C(=O)[C@@H](CC(C)C)NC(=O)[C@@H](Cc2c[nH]c3ccccc23)NC(=O)[C@@H](C(c2ccccc2)c2ccccc2)NC1=O
- IC50 [1]: 3.9 µM
- solubility [2, 44]: 1900 µg/mL (≈ 2540 µM)
- IC50 [3]: 4.5 µM

Structure (SMILES): C=CCNC1=C2C[C@@H](C)C[C@H](OC)[C@H](O)[C@@H](C)/C=C(\C)[C@H](OC(N)=O)[C@@H](OC)/C=C\C=C(/C)C(=O)NC(=CC1=O)C2=O [TANESPIMYCIN]
- fold change (FC) [4]: 2
- inhibition [5]: 17%
- Activity (HCT-116 [6]): 25%
- fold change (FC) [7]: 2
- fold change (FC) (HCT-116 [8]): 2
- fold change (FC) [9]: 2
- fold change (FC) [10]: 2
- fold change (FC) [11]: 2
- fold change (FC) [12]: 2
- fold change (FC) [13]: 2
- fold change (FC) (MIA PaCa-2 [14]): 2
- fold change (FC) [15]: 2
- fold change (FC) [16]: 2
- fold change (FC) [17]: 2

Structure (SMILES): CC(C)C[C@@H]1NC(=O)[C@H](C(C)C)N(C)C(=O)[C@@H](CC(C)C)NC(=O)[C@@H](Cc2cscn2)NC(=O)[C@@H](C(c2ccccc2)c2ccccc2)NC1=O (HELM PEPTIDE1{L.[O=C([C@H](N[*:1])C(c1ccccc1)c1ccccc1)[*:2]].[O=C([C@@H](Cc1cscn1)N[*:1])[*:2]].[dL].[meV]}$PEPTIDE1,PEPTIDE1,1:R1-5:R2$$$V2.0)
- fold change (FC) [18]: 2
- fold change (FC) (MIA PaCa-2 [19]): 4
- IC50 [1]: 5 µM
- fold change (FC) [20]: 2
- inhibition [21]: 42%
- inhibition [22]: Active
- inhibition [23]: Active
- fold change (FC) [24]: 2
- solubility ([2]; buffer): 9500 µg/mL (≈ 13300 µM)
- fold change (FC) [25]: 2
- fold change (FC) [26]: 2
- Activity (HCT-116 [27]): 75%
- fold change (FC) [28]: 2
- Activity (MIA PaCa-2 [29]): Active
- Activity (HCT-116 [30]): Active
- inhibition [31]: Active
- inhibition [32]: Active
- fold change (FC) [33]: 2
- fold change (FC) (HCT-116 [34]): 4
- fold change (FC) [35]: 2
- inhibition [36]: Active
- inhibition [37]: Active
- inhibition [38]: Active
- inhibition [39]: Active
- fold change (FC) [40]: 2
- IC50 [3]: 5.5 µM
- inhibition [41]: Active
- fold change (FC) [42]: 2
- inhibition [43]: Active

Structure (SMILES): CC(C)C[C@@H]1NC(=O)[C@H](C(C)C)N(C)C(=O)[C@@H](CC(C)C)NC(=O)[C@@H](Cc2cccnc2)NC(=O)[C@@H](C(c2ccccc2)c2ccccc2)NC1=O
- IC50 [1]: 20.8 µM
- IC50 [3]: 23 µM

From ChEMBL document CHEMBL3352743, “Chemically accessible hsp90 inhibitor that does not induce a heat shock response” (ACS Med Chem Lett, 2014)
